The target in test [1] is Inhibitor of nuclear factor kappa-B kinase subunit alpha (Homo sapiens) (UniProt O15111). As to the kind of experiment: Inhibition of human full length recombinant IKKalpha at 1 uM using peptide as substrate incubated for 40 mins in presence of [gamma-33P]ATP at Km concentration by radiometric assay relative to control.
For test [2], the species on record is Homo sapiens. As to the kind of experiment: Inhibition of recombinant full-length human PI3K p110delta/p85alpha N253S mutant at 1 uM using phosphatidylinositol-4, 5-bisphosphate as substrate measured after 40 mins by fluorescence assay relative to control.
Test [3] deals with Tribbles homolog 2 (Homo sapiens) (UniProt Q92519). Briefly: Inhibition of recombinant full-length human TRB2 at 1 uM using RRRFRPASPLRGPPK as substrate measured after 120 mins in presence of [gamma33P]ATP by scintillation counting method relative to control.
Chain of Tribbles homolog 2 (Homo sapiens) (Q92519 whole entry): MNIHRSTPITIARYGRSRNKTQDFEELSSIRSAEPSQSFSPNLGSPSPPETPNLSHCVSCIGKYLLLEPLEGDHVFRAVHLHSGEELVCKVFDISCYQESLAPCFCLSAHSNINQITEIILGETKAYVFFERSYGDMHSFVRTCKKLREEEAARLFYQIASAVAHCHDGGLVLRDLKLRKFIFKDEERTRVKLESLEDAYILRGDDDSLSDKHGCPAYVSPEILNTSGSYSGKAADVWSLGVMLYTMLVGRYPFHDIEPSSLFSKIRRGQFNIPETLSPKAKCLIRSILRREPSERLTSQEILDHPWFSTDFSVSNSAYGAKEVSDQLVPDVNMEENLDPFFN
Test [4] deals with Cyclin-dependent kinase 9 (Homo sapiens) (UniProt P50750). Particulars: 0.25 to 1 uM.
Chain of Cyclin-dependent kinase 9 (Homo sapiens) (P50750 whole entry): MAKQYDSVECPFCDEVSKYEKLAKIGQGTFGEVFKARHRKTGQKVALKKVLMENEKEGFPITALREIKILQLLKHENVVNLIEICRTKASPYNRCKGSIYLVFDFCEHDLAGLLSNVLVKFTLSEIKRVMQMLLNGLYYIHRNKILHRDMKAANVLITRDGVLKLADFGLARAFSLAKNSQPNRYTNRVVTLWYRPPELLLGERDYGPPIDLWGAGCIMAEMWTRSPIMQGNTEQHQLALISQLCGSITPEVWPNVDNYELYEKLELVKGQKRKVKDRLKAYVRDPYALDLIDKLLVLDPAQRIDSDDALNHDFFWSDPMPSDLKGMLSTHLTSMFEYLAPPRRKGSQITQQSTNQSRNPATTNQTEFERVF
In test [5] the target is Activin receptor type-1 (Homo sapiens) (UniProt Q04771). As to the kind of experiment: Inhibition of recombinant human ALK2 (147 to end residues) at 1 uM using casein as substrate measured after 40 mins in presence of [gamma33P]ATP by scintillation counting method relative to control. Summed up:
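Single-point inhibition at 1 µM was measured in the Eurofins KinaseProfiler panel. Values are the mean of two independent experiments.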

Test [6] has as its target PI3-kinase p110-alpha/p85-alpha (Homo sapiens) (UniProt P27986+P42336). As to the kind of experiment: Inhibition of recombinant full-length human PI3K p110alpha/p85alpha at 1 uM using phosphatidylinositol-4, 5-bisphosphate as substrate measured after 40 mins by fluorescence assay relative to control. The test is classed as protein-complex assay.
In test [7] the test system is NCI-H1299. As to the kind of experiment: Antitumour activity against human H1299 cells xenografted in Balb/c mouse assessed as effect on cyclin T1 level at 20 to 80 mg/kg, po administered for 3 weeks by immunohistochemistry. For orientation: Xenograft models place foreign cells or tissue in a host animal.
Test [8] has as its target Tyrosine-protein kinase Yes (Homo sapiens) (UniProt P07947). Briefly: Inhibition of recombinant full-length human YES at 1 uM using poly(Glu, Tyr) 4:1 as substrate measured after 40 mins in presence of [gamma33P]ATP by scintillation counting method relative to control.
For test [9], the system named is A549. As to the kind of experiment: Downregulation of NANOG in human A549 cells at 0.25 to 1 uM by Western blot analysis. The test is classed as functional, cell-based. On the technique in general: A western blot detects proteins with antibodies after separation by electrophoresis.
The target of test [10] is Serine/threonine-protein kinase PAK 4 (Homo sapiens) (UniProt O96013). Briefly: Inhibition of recombinant human PAK4 (295 to end residues) at 1 uM using myelin basic protein as substrate measured after 40 mins in presence of [gamma33P]ATP by scintillation counting method relative to control.
Chain of Serine/threonine-protein kinase PAK 4 (Homo sapiens) (O96013 whole entry, looked up): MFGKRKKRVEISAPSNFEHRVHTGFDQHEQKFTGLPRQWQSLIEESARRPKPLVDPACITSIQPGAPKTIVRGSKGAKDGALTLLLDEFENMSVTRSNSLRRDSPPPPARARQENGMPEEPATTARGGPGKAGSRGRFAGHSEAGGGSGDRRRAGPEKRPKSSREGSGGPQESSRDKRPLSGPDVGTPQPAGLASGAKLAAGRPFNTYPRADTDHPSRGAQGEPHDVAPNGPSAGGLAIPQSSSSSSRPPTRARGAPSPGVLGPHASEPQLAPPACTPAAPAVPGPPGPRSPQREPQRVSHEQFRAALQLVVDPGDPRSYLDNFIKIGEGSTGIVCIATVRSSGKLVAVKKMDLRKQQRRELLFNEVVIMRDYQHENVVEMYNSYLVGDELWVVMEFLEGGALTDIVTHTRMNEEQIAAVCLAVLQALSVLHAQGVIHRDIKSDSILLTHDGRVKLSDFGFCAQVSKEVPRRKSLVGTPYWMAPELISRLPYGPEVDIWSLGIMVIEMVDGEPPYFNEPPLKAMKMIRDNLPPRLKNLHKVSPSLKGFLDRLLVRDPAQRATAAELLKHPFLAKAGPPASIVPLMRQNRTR
Test [11] deals with Serine/threonine-protein kinase D1 (Homo sapiens), Q15139 [UNDEFINED MUTATION]. Briefly: Inhibition of recombinant full-length human PKCmu R135A mutant at 1 uM using KKLNRTLSVA as substrate measured after 40 mins in presence of [gamma33P]ATP by scintillation counting method relative to control.
Chain of Serine/threonine-protein kinase D1 (Homo sapiens), Q15139 [UNDEFINED MUTATION] (Q15139 whole entry, looked up, stated change not applied): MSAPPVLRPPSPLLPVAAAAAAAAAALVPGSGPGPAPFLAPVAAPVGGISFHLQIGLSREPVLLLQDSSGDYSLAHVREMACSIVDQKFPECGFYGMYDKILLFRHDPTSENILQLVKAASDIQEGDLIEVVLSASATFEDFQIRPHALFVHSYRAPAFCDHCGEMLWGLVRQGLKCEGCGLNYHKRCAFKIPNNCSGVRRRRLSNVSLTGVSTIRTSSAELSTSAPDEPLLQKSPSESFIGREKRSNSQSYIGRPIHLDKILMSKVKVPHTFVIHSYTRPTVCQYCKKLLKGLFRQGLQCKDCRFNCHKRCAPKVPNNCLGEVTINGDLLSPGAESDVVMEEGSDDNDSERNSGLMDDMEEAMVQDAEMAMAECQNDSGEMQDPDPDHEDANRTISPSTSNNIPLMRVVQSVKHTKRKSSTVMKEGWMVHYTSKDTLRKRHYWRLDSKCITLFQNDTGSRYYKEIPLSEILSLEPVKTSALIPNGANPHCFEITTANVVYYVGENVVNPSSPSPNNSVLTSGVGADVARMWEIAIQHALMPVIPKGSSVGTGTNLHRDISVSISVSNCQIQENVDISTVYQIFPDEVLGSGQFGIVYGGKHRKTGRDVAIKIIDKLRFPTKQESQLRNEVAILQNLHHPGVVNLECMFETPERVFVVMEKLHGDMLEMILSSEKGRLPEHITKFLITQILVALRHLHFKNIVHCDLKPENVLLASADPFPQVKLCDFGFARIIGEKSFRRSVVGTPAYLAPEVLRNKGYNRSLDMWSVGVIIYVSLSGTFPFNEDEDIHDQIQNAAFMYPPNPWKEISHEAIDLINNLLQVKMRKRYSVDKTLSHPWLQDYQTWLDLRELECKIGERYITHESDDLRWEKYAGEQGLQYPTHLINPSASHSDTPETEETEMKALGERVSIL
Test [12] addresses Cyclin-dependent kinase 9 (Homo sapiens) (UniProt P50750). Particulars: A549, 0.25 to 1 uM.
Test [13] has as its target Ribosomal protein S6 kinase alpha-4 (Homo sapiens) (UniProt O75676). As to the kind of experiment: Inhibition of recombinant human MSK2 (2 to end residues) at 1 uM using GRPRTSSFAEGKK as substrate measured after 40 mins in presence of [gamma33P]ATP by scintillation counting method relative to control.
Test [14] relates to A549. Briefly: Antiproliferative activity against human A549 cells assessed as inhibition of cell viability at 1 uM after 72 hrs by CCK-8 assay relative to control. The class given is functional. Particulars: A549, 72 h. Summed up:
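Single-concentration viability screen using CCK-8. Cells were seeded at 3000/well and treated for 72 h. A450 read after 1-4 h with reagent. Percent inhibition calculated against untreated control and blank wells as (Ac−As)/(Ac−Ab)×100%.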
On the technique in general: Formazan colour is commonly taken as a measure of viable cells.

Test [15] relates to Ribosomal protein S6 kinase beta-1 (Homo sapiens), P23443 [T412E]. As to the kind of experiment: Inhibition of recombinant full-length human p70S6K (1 to 421 residues) T412E mutant at 1 uM using KKRNRTLTV as substrate measured after 40 mins in presence of [gamma33P]ATP by scintillation counting method relative to control.
Chain of Ribosomal protein S6 kinase beta-1 (Homo sapiens), P23443 [T412E] (P23443 whole entry T412E, looked up, the tested form may be a part): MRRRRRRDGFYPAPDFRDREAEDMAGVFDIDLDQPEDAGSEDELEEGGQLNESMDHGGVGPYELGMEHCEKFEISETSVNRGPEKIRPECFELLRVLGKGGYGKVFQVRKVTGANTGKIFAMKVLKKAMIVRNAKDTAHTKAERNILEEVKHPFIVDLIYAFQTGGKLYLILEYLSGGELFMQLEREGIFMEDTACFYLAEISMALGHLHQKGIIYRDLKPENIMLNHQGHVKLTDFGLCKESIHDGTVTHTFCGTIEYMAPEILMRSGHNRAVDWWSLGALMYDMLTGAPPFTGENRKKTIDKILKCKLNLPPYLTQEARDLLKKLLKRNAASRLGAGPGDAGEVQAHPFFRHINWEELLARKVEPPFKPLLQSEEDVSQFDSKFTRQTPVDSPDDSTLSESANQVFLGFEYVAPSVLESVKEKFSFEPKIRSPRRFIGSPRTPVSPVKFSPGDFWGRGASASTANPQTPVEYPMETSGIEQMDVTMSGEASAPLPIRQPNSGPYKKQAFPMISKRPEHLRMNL
Test [16] deals with Tyrosine-protein kinase ABL1 (Homo sapiens), P00519 [Y253F]. As to the kind of experiment: Inhibition of recombinant human Abl Y253F mutant (27 to end residues) at 1 uM using EAIYAAPFAKKK as substrate measured after 40 mins in presence of [gamma33P]ATP by scintillation counting method relative to control.
Test [17] has as its target CDK7/Cyclin H/MNAT1 (Homo sapiens) (UniProt P51946+P50613+P51948). As to the kind of experiment: Inhibition of human full length recombinant CDK7/cyclinH/MAT1 at 1 uM using peptide as substrate incubated for 40 mins in presence of [gamma-33P]ATP at by radiometric assay relative to control. The test is classed as protein-complex assay.
In test [18] the target is Serine/threonine-protein kinase MAK (Homo sapiens) (UniProt P20794). Briefly: Inhibition of recombinant full-length human MAK at 1 uM using RRRFRPASPLRGPPK as substrate measured after 120 mins in presence of [gamma33P]ATP by scintillation counting method relative to control.
Chain of Serine/threonine-protein kinase MAK (Homo sapiens) (P20794 whole entry): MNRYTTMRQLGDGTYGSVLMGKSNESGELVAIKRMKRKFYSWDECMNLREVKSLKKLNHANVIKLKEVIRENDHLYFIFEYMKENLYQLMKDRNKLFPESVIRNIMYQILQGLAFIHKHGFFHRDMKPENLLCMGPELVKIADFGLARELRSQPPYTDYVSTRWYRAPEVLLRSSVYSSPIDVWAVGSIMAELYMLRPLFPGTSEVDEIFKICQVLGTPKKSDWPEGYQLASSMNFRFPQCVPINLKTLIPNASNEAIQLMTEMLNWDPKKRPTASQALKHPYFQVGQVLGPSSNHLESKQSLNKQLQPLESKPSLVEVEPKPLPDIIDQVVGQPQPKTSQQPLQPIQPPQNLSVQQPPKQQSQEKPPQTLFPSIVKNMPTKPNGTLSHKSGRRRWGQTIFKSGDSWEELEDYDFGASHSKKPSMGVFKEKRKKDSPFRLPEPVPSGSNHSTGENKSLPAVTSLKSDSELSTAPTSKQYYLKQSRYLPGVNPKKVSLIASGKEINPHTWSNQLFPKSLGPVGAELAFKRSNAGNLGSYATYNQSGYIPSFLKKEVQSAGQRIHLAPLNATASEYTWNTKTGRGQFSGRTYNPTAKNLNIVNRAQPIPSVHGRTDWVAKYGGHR
For test [19], the target named is Dual specificity mitogen-activated protein kinase kinase 6 (Homo sapiens) (UniProt P52564). Briefly: Inhibition of recombinant human MKK6 (4 to end residues) at 1 uM using unactive SAPK2a as substrate measured after 40 mins in presence of [gamma33P]ATP by scintillation counting method relative to control.
Test [20] has as its system RAC-gamma serine/threonine-protein kinase (Homo sapiens), Q9Y243 [S472D]. Briefly: Inhibition of recombinant human pkb-gamma S472D mutant (117 to end residues) S472D mutant at 1 uM using GRPRTSSFAEGKK as substrate measured after 40 mins in presence of [gamma33P]ATP by scintillation counting method relative to control.
For test [21], the system named is HepG2. As to the kind of experiment: Antiproliferative activity against human HepG2 cells assessed as inhibition of cell viability after 72 hrs by CCK-8 assay. The test is classed as functional, cell-based. Particulars: HepG2, 72 h. In outline:
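Cells kept at 37 °C, 5% CO2 in DMEM or RPMI-1640 with 10% FBS and 1% penicillin/streptomycin, then seeded at 3000 cells/well (adherent) or 10,000 cells/well (suspension). Exposed to a range of concentrations for 72 h. CCK-8 added for 1-4 h before reading A450. […] Three independent experiments.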

For test [22], the target named is Serine/threonine-protein kinase Nek6 (Homo sapiens) (UniProt Q9HC98). Briefly: Inhibition of recombinant human NEK6 (2 to end residues) at 1 uM using FLAKSFGSPNRAY as substrate measured after 40 mins in presence of [gamma33P]ATP by scintillation counting method relative to control.
The target in test [23] is Ephrin type-B receptor 1 (Homo sapiens) (UniProt P54762). Briefly: Inhibition of recombinant human EphB1 (564 to end residues) at 1 uM using KVEKIGEGTYGVVYK as substrate measured after 40 mins in presence of [gamma33P]ATP by scintillation counting method relative to control.
Chain of Ephrin type-B receptor 1 (Homo sapiens) (P54762 whole entry): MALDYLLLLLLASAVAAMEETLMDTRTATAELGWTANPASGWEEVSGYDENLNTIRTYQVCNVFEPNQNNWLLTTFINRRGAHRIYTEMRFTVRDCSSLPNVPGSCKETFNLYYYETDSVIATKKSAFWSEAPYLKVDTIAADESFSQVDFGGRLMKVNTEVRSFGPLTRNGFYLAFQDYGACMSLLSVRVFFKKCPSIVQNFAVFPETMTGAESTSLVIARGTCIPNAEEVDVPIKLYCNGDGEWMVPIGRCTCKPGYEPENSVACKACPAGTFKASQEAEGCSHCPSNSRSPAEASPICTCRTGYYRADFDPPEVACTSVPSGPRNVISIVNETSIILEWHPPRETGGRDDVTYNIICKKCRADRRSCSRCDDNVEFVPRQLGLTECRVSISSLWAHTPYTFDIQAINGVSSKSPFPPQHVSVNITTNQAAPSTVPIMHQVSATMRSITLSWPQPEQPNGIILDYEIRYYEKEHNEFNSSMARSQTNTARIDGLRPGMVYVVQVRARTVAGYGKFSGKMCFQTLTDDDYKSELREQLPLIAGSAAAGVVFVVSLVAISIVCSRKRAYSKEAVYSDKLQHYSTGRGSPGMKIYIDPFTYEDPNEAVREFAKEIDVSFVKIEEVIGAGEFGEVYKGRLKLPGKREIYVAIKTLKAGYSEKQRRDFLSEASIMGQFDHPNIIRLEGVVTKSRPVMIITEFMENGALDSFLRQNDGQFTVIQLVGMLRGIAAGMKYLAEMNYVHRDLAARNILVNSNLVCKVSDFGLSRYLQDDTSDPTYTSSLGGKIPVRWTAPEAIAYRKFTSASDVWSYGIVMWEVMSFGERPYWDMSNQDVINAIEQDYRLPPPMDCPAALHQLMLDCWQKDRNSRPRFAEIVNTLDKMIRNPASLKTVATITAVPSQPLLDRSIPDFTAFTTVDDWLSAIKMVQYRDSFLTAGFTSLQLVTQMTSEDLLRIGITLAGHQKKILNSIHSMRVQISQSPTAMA

These results are taken from ChEMBL document CHEMBL4376814, “Novel cyclin-dependent kinase 9 (CDK9) inhibitor with suppression of cancer stemness activity against non-small-cell lung cancer” (Eur J Med Chem, 2019).

The structures appear in SMILES notation. pIC50: −log10 of the molar value. Active and inactive are the calls of the source. The calls are words filed in the database; no cut-off is given here.

The term inhibition denotes the relative decrease from the control value, in per cent. Broadly, the pIC50 is the IC50 on a negative log10 scale, so that one unit is a factor of ten.

Chain of Tyrosine-protein kinase Yes (Homo sapiens) (P07947 2-543 limits assumed): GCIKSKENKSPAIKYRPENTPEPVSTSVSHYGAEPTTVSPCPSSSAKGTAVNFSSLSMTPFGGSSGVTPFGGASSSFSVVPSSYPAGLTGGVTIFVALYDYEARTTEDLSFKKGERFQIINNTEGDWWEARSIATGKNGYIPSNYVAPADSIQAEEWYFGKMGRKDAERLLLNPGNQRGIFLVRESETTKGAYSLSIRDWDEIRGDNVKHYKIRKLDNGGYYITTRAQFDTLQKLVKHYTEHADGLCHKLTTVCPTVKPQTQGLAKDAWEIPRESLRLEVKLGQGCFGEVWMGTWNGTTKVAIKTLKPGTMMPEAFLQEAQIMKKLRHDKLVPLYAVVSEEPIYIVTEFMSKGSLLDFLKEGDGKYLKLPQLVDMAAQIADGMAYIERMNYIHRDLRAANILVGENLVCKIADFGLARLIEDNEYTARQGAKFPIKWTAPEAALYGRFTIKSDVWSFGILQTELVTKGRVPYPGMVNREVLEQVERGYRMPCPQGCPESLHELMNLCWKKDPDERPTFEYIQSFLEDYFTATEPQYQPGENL

As to `CN(C)C(=O)c1cc2cnc(Nc3ccc(NC(=O)CCCCCCCN=C=S)cc3)nc2n1C1CCCC1`, the inhibition was -1% in [1]; 2% in test [2]; 22% in test [3]; 11% in test [5]; 8% in test [6]; 61% in test [8]. Moreover, the inhibition in test [10] worked out at 10%; in test [11] it was 3%; in [13], 6%; in test [15], 40%; in test [16], 53%; in test [17], 55%. The inhibition was determined as 94% in [18]; 30% in [19]; 10% in [20]; 4% in test [22]; 9% in [23]. In addition, the inhibition result in [4] and in test [12] was “Active” each time. Moreover, the result in test [7] was inactive. The outcome in test [9] was Active. The inhibition at 1 µM in test [14] turned out to be 85.6%. Besides, the pIC50 in test [21] is 5.41.
